Like-named read-outs stand apart in the source and are kept apart here.
Key:
NK cells = assay: NK cell trans-activation; assay type: in vivo, mouse; settings: 1 μg i.v., 18 h after injection, liver and spleen
In short: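 Glycolipid (DMSO stock diluted in PBS) was given i.v. Liver was perfused via portal vein and mononuclear cells isolated at the 40/60% Percoll interface (900 g, 20 min); splenocytes were dissociated and red cells lysed. Cells were surface-stained at 4°C for 45 min, then permeabilized with Cytofix/Cytoperm for intracellular IFNγ staining and flow cytometry.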

CD1d = target: T1, CD1d (Mus musculus, UniProt P11609); assay: Decay of glycolipids from CD1d measured by L317 binding; settings: surface plasmon resonance, 25°C
T1 sequence (P11609 22-305 limits assumed): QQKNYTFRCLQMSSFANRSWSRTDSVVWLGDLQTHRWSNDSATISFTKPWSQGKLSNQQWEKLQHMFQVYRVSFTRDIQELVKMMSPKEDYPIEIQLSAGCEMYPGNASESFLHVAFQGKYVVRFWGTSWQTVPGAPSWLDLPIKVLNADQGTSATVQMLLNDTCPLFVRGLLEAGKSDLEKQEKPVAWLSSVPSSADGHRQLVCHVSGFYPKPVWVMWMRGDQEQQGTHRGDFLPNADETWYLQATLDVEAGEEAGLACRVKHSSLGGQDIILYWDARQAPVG
T1 sequence (P01887 21-119 partner): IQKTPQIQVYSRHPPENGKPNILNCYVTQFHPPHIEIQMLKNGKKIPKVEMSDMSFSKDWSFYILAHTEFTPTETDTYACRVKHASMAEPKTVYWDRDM
In short: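 His-tagged mouse CD1d pulsed overnight with each glycolipid, then captured on Ni-charged NTA sensor chip channels; complexes allowed to decay for varied times before a saturating dose of αGalCer/CD1d-specific mAb L317 was flowed over. Binding was measured by surface plasmon resonance at 25°C and normalized to maximum binding for each antigen.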

splenic DC = assay: Phenotype of splenic DC from glycolipid immunized mice; assay type: in vivo, mouse; settings: 17.5 h and 44 h after immunization
[1] = target: Vα14i/Vβ8.2 TCR of 1.2 Vα14i NKT cell hybridoma (Mus musculus, UniProt A0A0B4J1J9+A0A0G2JG46+A0A140T8N6+P11609); assay: Equilibrium glycolipid/CD1d tetramer staining of 1.2 hybridoma; assay type: binding; settings: glycolipid/CD1d tetramers
Vα14i NKT cells = assay: Ex vivo activation of Vα14i NKT cells after i.v. glycolipid; assay type: in vivo, mouse; settings: 1 μg i.v.; for Vα14i NKT cell activation (percentage producing IFNγ, IL-4 and TNF; CD69 and CD40L expression): two hours after injection
In short: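 Mice received glycolipid i.v. (DMSO stock diluted in PBS, heated 56°C 10 min). Spleens were taken at 2 h, mechanically dissociated, filtered and red cells lysed. Cells were stained with mAbs together with CD1d tetramer in PBS/10% FCS at 4°C for 45 min and analysed by flow cytometry.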

C57BL/6J mice = assay: Serum cytokine ELISA after i.v. injection of glycolipid; assay type: in vivo, mouse; settings: 1 μg i.v.
In short: (§1)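 Glycolipid was dissolved at 100 μg/mL in DMSO, diluted in PBS, heated 56°C 10 min and vortexed. Glycolipid or vehicle was injected i.v. and mice bled at set times. Serum cytokines were quantified by sandwich ELISA with paired capture/detection mAbs.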

1.2 Vα14i NKT hybridoma = assay: ERK1/2 phosphorylation in Vα14i NKT hybridoma after glycolipid-pulsed APCs; assay type: cell-based, mouse; settings: 1.2 hybridoma; for extent of ERK1/2 phosphorylation: A20-CD1d cells as APCs
In short: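 A20-CD1d cells (10^6/ml) were pulsed 2 h with glycolipid (DMSO stock diluted in PBS), washed cold, and mixed with hybridoma cells at 4:1 on ice, then pelleted and warmed to 37°C for timed intervals. Cells were fixed in 4% PFA, stained for Thy1.2, permeabilized in 90% methanol and stained for ppERK1/2. Flow cytometry was gated on Thy1.2+ cells with t = 0 as negative control. Values are % ppERK+ (glycolipid) minus % ppERK+ (vehicle).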

[2] = target: T2, glycolipid/CD1d complexes on splenic APC (Mus musculus, UniProt P11609); assay type: in vivo; settings: 1 μg i.v.
T2 sequence (P11609 22-336): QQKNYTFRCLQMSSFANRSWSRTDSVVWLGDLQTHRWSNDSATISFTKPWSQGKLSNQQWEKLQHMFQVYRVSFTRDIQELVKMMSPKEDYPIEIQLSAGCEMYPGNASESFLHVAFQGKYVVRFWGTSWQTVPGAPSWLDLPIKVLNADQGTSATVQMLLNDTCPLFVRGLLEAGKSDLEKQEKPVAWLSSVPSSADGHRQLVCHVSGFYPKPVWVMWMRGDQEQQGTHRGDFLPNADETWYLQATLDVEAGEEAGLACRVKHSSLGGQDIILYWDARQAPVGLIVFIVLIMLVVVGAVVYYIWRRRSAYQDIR
T2 sequence (P01887 21-119 partner): T1 sequence (P01887 21-119 partner)
In short: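 At set times after i.v. immunization, spleens were collagenase D-digested at 37°C, treated with 5 mM EDTA for 5 min and strained. Cells were split into CD11c-enriched and depleted fractions with anti-CD11c magnetic beads. A dose range of each fraction was cultured with 1.2 hybridoma cells (2 × 10^5/well) without added antigen. Supernatant IL-2 was measured by sandwich ELISA.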

monoclonal antibody L317 = assay: L317 antibody binding to glycolipid/CD1d complexes; settings: surface plasmon resonance
In short: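 Real-time binding of L317 to glycolipid-loaded CD1d was measured by surface plasmon resonance at 25°C. Kinetic parameters came from fitting specific sensorgrams.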

CD40−/− mice = assay: Serum IFNγ in CD40-deficient mice; assay type: in vivo, mouse; settings: 1 μg i.v., serum at 6 h and 24 h, versus C57BL/6
In short: as §1

[3] = APC harvested 1.5 h after immunization

Row | t1/2 (dissociation of glycolipid from CD1d) (CD1d; listed as CD1d/αGalCer) | stability of complexes with CD1d in vivo ([2]; functional bioassay) | SMILES | IFNγ production by NK cells (trans-activation) (NK cells) | t1/2 (dissociation of glycolipid from CD1d) (CD1d) | t1/2 (dissociation of glycolipid from CD1d) (CD1d; listed as CD1d/OCH) | increased expression of CD80, CD86 and CD1d in splenic DC (splenic DC) | tetramer binding to 1.2 hybridoma cells [1] | CD40L expression on Vα14i NKT cells (Vα14i NKT cells; 2 h after injection, spleen) | Vα14i NKT cell activation (percentage producing IFNγ, IL-4 and TNF; CD69 and CD40L expression) (Vα14i NKT cells) | serum IFNγ level (C57BL/6J mice) | serum IL-4 level (C57BL/6J mice) | extent of ERK1/2 phosphorylation (1.2 Vα14i NKT hybridoma) | ERK1/2 phosphorylation (1.2 Vα14i NKT hybridoma; BMDCs or splenic B cells as APCs) | IL-2 release by 1.2 hybridoma with APC from immunized mice [2, 3] | IL-2 release by 1.2 hybridoma with APC from immunized mice ([2]; APC harvested 17.5 h and 44 h after immunization) | affinity of L317 for glycolipid bound to CD1d (monoclonal antibody L317) | IFNγ levels in CD40-deficient mice (CD40−/− mice)
1 |  |  | CCCCCCCCCCCCCCCCCCCCCCCC(=O)N[C@@H](COC1OC(CO)C(O)C(O)C1O)[C@H](O)[C@H](O)CCCCC (some centres unmarked) [OCH] | Impaired NK cell trans-activation | 1.09 h | 1.09 ± 0.63 h | to the same extent as αGalCer | barely able to bind | induced more CD40L than C-glycoside | less potent than αGalCer | relatively low levels of IFNγ | high levels of IL-4, equivalent to αGalCer | indistinguishable | induced fewer 1.2 cells to phosphorylate ERK1/2 than αGalCer | higher production of IL-2 than C-glycoside | considerably reduced compared to αGalCer and C-glycoside | weaker | 
2 | 5.043 ± 2.207 h | much more stable in vivo than OCH | CCCCCCCCCCCCCCCCCCCCCCCCCC(=O)N[C@@H](CO[C@H]1O[C@H](CO)[C@H](O)[C@H](O)[C@H]1O)[C@H](O)[C@H](O)CCCCCCCCCCCCCC [αGalCer, α-galactosyl ceramide] | highest percentage of IFNγ-expressing NK cells | 5.043 h |  |  |  |  | highest percentage |  |  | dose-dependent increase in ppERK |  | best response |  | highest | strongly reduced

Reference: paper PMC2834884 (Journal of immunology (Baltimore, Md. : 1950), 2009)
